Columns and labels:
Xenopus laevis = species: Xenopus laevis; test: Tested for the effect on maxi-K-mediated outward current (mSlo) in Xenopus laevis oocytes at 20 uM; assay type: functional, frog
How it was run: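 Two-electrode voltage clamp was run on Xenopus laevis oocytes expressing cloned mSlo maxi-K channels. A single drug concentration was tested in at least five oocytes against iberiotoxin-sensitive outward K+ current. Output is the average percentage change in current relative to the drug-free control (100%).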

[1] = Tested for plasma concentration after intravenous administration (4.7 mg/kg) to male rats; assay type: ADME, organism-based; settings: rat
How it was run: (§1)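 Male rats got an iv bolus of 4.7 mg/kg, N=3 at each time point. Whole brain and plasma were sampled through 24 h. AUC (ng-h/mL plasma, ng-h/g brain) was calculated by the trapezoidal rule over 0–24 h. Brain/plasma ratio was taken from the AUC values. Cmax, Tmax and elimination half-lives were derived for brain and plasma.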

[2] = Tested for plasma concentration in the after 2 hrs of intravenous administration (5 mg/kg) to male rats; assay type: ADME, organism-based; settings: rat
How it was run: (§2)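 Male rats got a single iv bolus of 5 mg/kg. Plasma and whole brain were sampled at 0.25 h and 2 h. Plasma is in ng/mL and brain in ng/g wet weight, each the mean of three animals ± standard deviation. Brain detection limit was 50 ng/g. Brain/plasma ratio was computed at each time point.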

[3] = Ratio of the AUC values of brain and plasma after intravenous administration (4.7 mg/kg) to male rats was evaluated; assay type: ADME, organism-based; settings: rat; how it was run: as §1
[4] = (§3) Tested for concentration in brain after intravenous administration (4.7 mg/kg) to male rats; assay type: ADME, organism-based; design: dose 4.7 mg/kg, route intravenous; settings: rat; how it was run: as §1
[5] = Half-life in plasma after intravenous administration (4.7 mg/kg) to male rats; assay type: ADME, organism-based; settings: rat; how it was run: as §1
[6] = Compound was evaluated for Tmax in brain after intravenous administration in male rats; assay type: ADME, organism-based; settings: rat; how it was run: as §1
[7] = Tested for plasma concentration in the after 0.25 hrs of intravenous administration (5 mg/kg) to male rats; assay type: ADME, organism-based; settings: rat; how it was run: as §2
[8] = Ratio in brain and plasma after 0.25 hrs of intravenous administration (5 mg/kg) to male rats was evaluated; assay type: ADME, organism-based; settings: rat; how it was run: as §2
[9] = Ratio in brain and plasma after 2 hrs of intravenous administration (5 mg/kg) to male rats was evaluated; assay type: ADME, organism-based; settings: rat; how it was run: as §2
[10] = Tested for concentration in brain after 0.25 hrs of intravenous administration (5 mg/kg) to male rats; assay type: ADME, organism-based; settings: rat; how it was run: as §2
Rattus norvegicus = test: as §3; assay type: ADME, organism-based; settings: in vivo; how it was run: as §1
[11] = Tested for concentration in brain after 2 hrs of intravenous administration (5 mg/kg) to male rats; assay type: ADME, organism-based; settings: rat; how it was run: as §2
[12] = Half-life in brain after intravenous administration (4.7 mg/kg) to male rats; assay type: ADME, organism-based; settings: rat; how it was run: as §1
[13] = Tested for plasma concentration after 2 hrs of intravenous administration (5 mg/kg) to male rats; assay type: ADME, organism-based; settings: rat; how it was run: as §2
[14] = Tested for ratio in brain and plasma after 0.25 hrs of intravenous administration (5 mg/kg) to male rats; assay type: ADME, organism-based; settings: rat; how it was run: as §2
[15] = Tested for plasma concentration after 0.25 hrs of intravenous administration (5 mg/kg) to male rats; assay type: ADME, organism-based; settings: rat; how it was run: as §2
[16] = Tested for ratio in brain and plasma after 2 hrs of intravenous administration (5 mg/kg) to male rats; assay type: ADME, organism-based; settings: rat; how it was run: as §2

O=S(=O)(Nc1c(O)nc2cc(C(F)(F)F)ccc2c1-c1cc(Cl)ccc1O)C(F)(F)F
Increase (Xenopus laevis): 213%

Nc1c(O)nc2ccccc2c1-c1cc(Cl)ccc1O
Increase (Xenopus laevis): 114%

Nc1c(O)nc2c(C(F)(F)F)cccc2c1-c1cc(Cl)ccc1O
Increase (Xenopus laevis): 112%

Nc1c(O)nc2ccc(C(F)(F)F)cc2c1-c1ccccc1O
Increase (Xenopus laevis): 137%

Nc1c(O)nc2ccc(C(F)(F)F)cc2c1-c1cc(Cl)ccc1O
AUC [1]: 2700 ng·h/mL | concentration at 2 h [2]: 281 ng/mL | Kp [3]: 7.1 | Cmax [4]: 1990 ng/g | half-life [5]: 456 min | Tmax [6]: 4.8 min | concentration at 0.25 h [7]: 802 ng/mL | Kp at 0.25 h [8]: 1.6 | Increase (Xenopus laevis): 186% | Kp at 2 h [9]: 5.3 | concentration at 0.25 h [10]: 1310 ng/g | AUC (Rattus norvegicus): 19300 ng·h/g | concentration at 2 h [11]: 1490 ng/g | half-life [12]: 486 min

Nc1c(O)nc2ccc(C(F)(F)F)cc2c1-c1ccccc1
Increase (Xenopus laevis): 111%

Nc1c(O)nc2cccc(C(F)(F)F)c2c1-c1cc(Cl)ccc1O
Increase (Xenopus laevis): 191%

O=c1[nH]c2cc(C(F)(F)F)ccc2n1-c1cc(Cl)ccc1O
Increase (Xenopus laevis): 132%

CS(=O)(=O)Nc1c(O)nc2ccc(C(F)(F)F)cc2c1-c1cc(Cl)ccc1O
Increase (Xenopus laevis): 164%

Nc1c(O)nc2ccc(Cl)cc2c1-c1cc(Cl)ccc1O
Increase (Xenopus laevis): 157%

COc1ccc(Cl)cc1-c1c(N)c(O)nc2ccccc12
Increase (Xenopus laevis): 108%

CC(=O)Nc1c(O)nc2ccc(C(F)(F)F)cc2c1-c1cc(Cl)ccc1O
Increase (Xenopus laevis): 120%

O=S(=O)(Nc1c(O)nc2ccc(C(F)(F)F)cc2c1-c1cc(Cl)ccc1O)C(F)(F)F
concentration at 2 h [2]: 125 ng/mL | concentration at 0.25 h [7]: 1230 ng/mL | Increase (Xenopus laevis): 343% | concentration at 0.25 h [10]: < 50 ng/g | concentration at 2 h [11]: < 50 ng/g

Nc1c(O)nc2cc(C(F)(F)F)ccc2c1-c1cc(Cl)ccc1O
concentration at 2 h [13]: 339 ng/mL | Kp at 0.25 h [14]: 1.3 | concentration at 0.25 h [15]: 1170 ng/mL | Increase (Xenopus laevis): 159% | concentration at 0.25 h [10]: 1470 ng/g | Kp at 2 h [16]: 4.4 | concentration at 2 h [11]: 1480 ng/g
